Data as given in ChEMBL document CHEMBL1127305, “kappa Opioid receptor selective affinity labels: electrophilic benzeneacetamides as kappa-selective opioid antagonists” (J Med Chem, 1994).

Assays:
Assay type in all cases: functional, organism-based
Cavia porcellus [1] = organism: Cavia porcellus; assay: Tested for agonist potency by conducting tests on electrically stimulated guinea pig ileal longitudinal muscle preparation; conditions: Muscle tissue
In short: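 Electrically stimulated guinea pig ileal longitudinal muscle preparation. Values are arithmetic means of at least three experiments.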

Cavia porcellus [2] = organism: Cavia porcellus; assay: Tested for wash-resistant activity by incubating guinea pig ileal longitudinal muscle (pre-treated with the compound) with naltrexone (500 nM). Number of determinations, n=3; conditions: Muscle tissue
In short: (§1)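 Agonist-treated guinea pig ileal longitudinal muscle was first washed forty times with Krebs' buffer. It was then incubated with naltrexone (500 nM) for 15 min. Read-out was percent recovery of twitch height.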

Cavia porcellus [3] = organism: Cavia porcellus; assay: Tested for wash-resistant activity in guinea pig ileal longitudinal muscle preparation, after forty washes with Kreb's buffer pre-incubated with compound; conditions: Muscle tissue
In short: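 Electrically stimulated guinea pig ileal longitudinal muscle was incubated with agonist, then given forty washes with Krebs' buffer. Read-out was percent recovery of twitch height.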

Cavia porcellus [4] = organism: Cavia porcellus; assay: Tested for wash-resistant activity after forty post-washes (for removal of naltrexone) with Kreb's buffer pre-incubated with compound
In short: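 Agonist-treated guinea pig ileal longitudinal muscle was washed, then incubated with naltrexone (500 nM) for 15 min. A further forty washes with Krebs' buffer followed. Read-out was percent recovery of twitch height.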

Cavia porcellus [5] = organism: Cavia porcellus; assay: Tested for wash-resistant activity by incubating guinea pig ileal longitudinal muscle (pre-treated with the compound) with naltrexone (500 nM).Number of determinations, n=3; conditions: Muscle tissue; in short: as §1

Structure (SMILES)	IC50 (Cavia porcellus [1]) [nM]	also measured
COC(=O)/C=C/C(=O)Nc1ccc([C@@H](CN2CCCC2)N(C)C(=O)Cc2ccc(Cl)c(Cl)c2)cc1	11.2	–
CN(C(=O)Cc1ccc(Cl)c(Cl)c1)[C@H](CN1CCCC1)c1cccc(N)c1	0.17	–
CN(C(=O)Cc1ccc(Cl)c(Cl)c1)[C@@H](CN1CCCC1)c1ccccc1	198	–
CN(C(=O)Cc1ccc(Cl)c(Cl)c1)[C@H](CN1CCCC1)c1ccc(N=C=S)cc1	38.6	–
CN(C(=O)Cc1ccc(Cl)c(Cl)c1)C(CN1CCCC1)c1ccc(N)cc1 (stereo not drawn)	0.65	–
CN(C(=O)Cc1ccc(Cl)c(Cl)c1)[C@H](CN1CCCC1)c1ccccc1 [ICI-199,441]	0.27	Recovery (Cavia porcellus [2]): 59%; Recovery (Cavia porcellus [3]): 20%
CN(C(=O)Cc1ccc(Cl)c(Cl)c1)[C@H](CN1CCCC1)c1cccc(N=C=S)c1	23.8	Recovery (Cavia porcellus [4]): 0%; Recovery (Cavia porcellus [5]): 41%; Recovery (Cavia porcellus [3]): 0%
COC(=O)/C=C/C(=O)Nc1cccc([C@@H](CN2CCCC2)N(C)C(=O)Cc2ccc(Cl)c(Cl)c2)c1	29	–
